Reference: PMC3957490 (Neuron, 2014)

Key:
Type in all cases: cell-based
[1] = biological target: T1, 2AC1/2BAC2 (GluN1/GluN2A/GluN2B triheteromer) (Rattus norvegicus, UniProt P35439+Q00959+Q00960); assay: two-electrode voltage clamp, Xenopus oocytes
[2] = biological target: T2, wt 2A/2A (wild type GluN1/GluN2A) (Rattus norvegicus, UniProt P35439+Q00959); assay: two-electrode voltage clamp, Xenopus oocytes
Method in brief: (§1)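 Oocytes injected with about 10 ng total cRNA of rat GluN1-1a plus wild-type or C1/C2-tagged GluN2 (tagged at 1:6:6); two-electrode voltage clamp. GluN2A-selective antagonists: 100 μM glutamate + 3 μM glycine. Divalent metal inhibitor: 50 μM glutamate + 50 μM glycine, −20 mV, kept below 300 nM, pH 7.3 (also 7.8, 6.8). GluN2B-selective antagonists: 100 μM glutamate + 50 μM glycine, −40 mV. IC50 from fitted concentration-response data, mean ± SEM over N oocytes.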

[3] = biological target: T3, 2AC1/2AC2 (tagged GluN1/GluN2A) (Rattus norvegicus, UniProt P35439+Q00959); assay: two-electrode voltage clamp, Xenopus oocytes
T3 sequence (Q00959 23-1464, other chains not shown): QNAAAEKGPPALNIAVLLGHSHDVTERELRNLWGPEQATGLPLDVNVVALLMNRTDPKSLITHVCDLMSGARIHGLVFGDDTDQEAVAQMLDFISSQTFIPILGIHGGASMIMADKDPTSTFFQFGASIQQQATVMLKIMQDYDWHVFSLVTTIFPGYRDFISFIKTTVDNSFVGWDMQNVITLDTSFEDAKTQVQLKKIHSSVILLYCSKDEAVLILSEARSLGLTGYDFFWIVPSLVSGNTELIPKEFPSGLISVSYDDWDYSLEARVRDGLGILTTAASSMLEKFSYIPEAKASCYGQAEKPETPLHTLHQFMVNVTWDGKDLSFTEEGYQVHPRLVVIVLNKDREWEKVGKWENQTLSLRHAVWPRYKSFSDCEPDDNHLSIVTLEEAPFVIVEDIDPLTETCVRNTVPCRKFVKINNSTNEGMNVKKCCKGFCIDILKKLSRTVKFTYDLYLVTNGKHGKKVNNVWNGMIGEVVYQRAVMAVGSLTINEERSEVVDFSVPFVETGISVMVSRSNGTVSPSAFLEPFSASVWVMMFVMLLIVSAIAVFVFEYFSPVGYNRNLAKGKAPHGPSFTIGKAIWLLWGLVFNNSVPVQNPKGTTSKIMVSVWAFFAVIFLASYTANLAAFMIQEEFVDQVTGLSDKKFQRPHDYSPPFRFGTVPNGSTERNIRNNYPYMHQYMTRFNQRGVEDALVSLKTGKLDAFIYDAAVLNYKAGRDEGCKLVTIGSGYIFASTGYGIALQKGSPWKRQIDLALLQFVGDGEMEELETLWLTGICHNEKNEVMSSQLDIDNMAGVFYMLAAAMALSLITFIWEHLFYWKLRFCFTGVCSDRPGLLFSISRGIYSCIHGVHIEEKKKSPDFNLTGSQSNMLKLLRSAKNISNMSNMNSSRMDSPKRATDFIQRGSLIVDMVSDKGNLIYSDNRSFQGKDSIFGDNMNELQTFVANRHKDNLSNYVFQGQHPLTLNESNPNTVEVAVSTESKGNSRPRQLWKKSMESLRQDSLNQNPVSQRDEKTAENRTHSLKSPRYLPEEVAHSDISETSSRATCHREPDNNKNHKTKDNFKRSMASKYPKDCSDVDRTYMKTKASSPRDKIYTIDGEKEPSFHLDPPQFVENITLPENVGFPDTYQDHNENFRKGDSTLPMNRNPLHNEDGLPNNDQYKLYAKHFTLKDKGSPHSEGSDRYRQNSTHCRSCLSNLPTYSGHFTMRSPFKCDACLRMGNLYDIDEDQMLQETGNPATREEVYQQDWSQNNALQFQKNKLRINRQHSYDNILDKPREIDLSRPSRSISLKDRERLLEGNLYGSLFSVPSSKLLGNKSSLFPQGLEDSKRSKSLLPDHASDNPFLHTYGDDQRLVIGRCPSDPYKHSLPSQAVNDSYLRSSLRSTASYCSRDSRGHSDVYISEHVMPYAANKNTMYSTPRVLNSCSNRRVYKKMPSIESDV
Method in brief: as §1

[4] = biological target: wt 2B/2B (wild type GluN1/GluN2B) (Rattus norvegicus, UniProt P35439+Q00960); assay: whole-cell patch clamp, HEK293 cells; conditions: agonist; […] glutamate, […] glycine
[5] = biological target: T2, wt 2A/2A (wild type GluN1/GluN2A); assay: whole-cell patch clamp, HEK293 cells; conditions: agonist; […] glutamate, […] glycine
[6] = biological target: 2BAC1/2BAC2 (tagged GluN1/GluN2B with GluN2A CTD) (Rattus norvegicus, UniProt P35439+Q00960); assay: whole-cell patch clamp, HEK293 cells; conditions: agonist; […] glutamate, […] glycine
[7] = biological target: T3, 2AC1/2AC2 (tagged GluN1/GluN2A); assay: whole-cell patch clamp, HEK293 cells; conditions: agonist; […] glutamate, […] glycine
[8] = biological target: T1, 2AC1/2BAC2 (GluN1/GluN2A/GluN2B triheteromer); assay: whole-cell patch clamp, HEK293 cells; conditions: agonist; […] glutamate, […] glycine

T2 sequence (Q00959 23-1464, other chains not shown): as above
T1 sequence (Q00959 23-1464, other chains not shown): as above

| SMILES | IC50 [1] [nM] | IC50 [2] [nM] | IC50 [3] [nM] | Brief glutamate activation (5 ms) / τweighted [4] [ms] | Brief glutamate activation (5 ms) / τweighted [5] [ms] | Brief glutamate activation (5 ms) / τweighted [6] [ms] | Brief glutamate activation (5 ms) / τweighted [7] [ms] | Brief glutamate activation (5 ms) / τweighted [8] [ms] |
| --- | --- | --- | --- | --- | --- | --- | --- | --- |
| O=C(NNC(=O)c1ccc(CNS(=O)(=O)c2ccc(F)c(Cl)c2)cc1)c1ccccc1 [TCN-201] | 1350 ± 130 | 370 ± 30 | 360 ± 20 | – | – | – | – | – |
| N[C@@H](CCC(=O)O)C(=O)O [glutamate] | – | – | – | 314 ± 13 | 32 ± 1 | 274 ± 24 | 33 ± 2 | 57 ± 4 |
